One assay has as its target T1, TAK1 (Homo sapiens, UniProt O43318).
T1 sequence (O43318 1-303 limits assumed): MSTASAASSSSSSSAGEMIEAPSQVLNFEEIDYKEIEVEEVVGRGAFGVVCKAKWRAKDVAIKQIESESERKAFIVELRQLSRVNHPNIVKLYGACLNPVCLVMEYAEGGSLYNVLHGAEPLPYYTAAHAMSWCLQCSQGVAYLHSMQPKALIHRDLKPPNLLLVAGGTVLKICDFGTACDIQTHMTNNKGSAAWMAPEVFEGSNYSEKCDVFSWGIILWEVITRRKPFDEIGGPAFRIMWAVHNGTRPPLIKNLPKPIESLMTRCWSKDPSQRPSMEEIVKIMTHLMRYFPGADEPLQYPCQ
Description: TAK1 ADP-Glo kinase assay. It counts as biochemical. As to conditions: for TAK1 kinase inhibition: compound 500 nM. In short, it runs like this: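 Tiered TAK1 screen using the ADP-Glo kinase assay. Test compounds were first tested at 500 nM. Those exceeding 50% enzyme inhibition were retested at 100 nM, then at 20 nM. Values are means of triplicates with SD.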

For assay [1], the system named is phosphorylated TAK1 (S412). Description: pTAK1. It counts as cell-based, murine. As to conditions: MPC-11 cells, 0.1 or 0.5 μM, 48 h, western blot. The essentials:
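MPC-11 cells were seeded at 0.5–1 × 10^6, left 24 h, then treated with test compound at 0.1 or 0.5 μM or DMSO for 48 h. Cells were lysed in RIPA (pH 7.4) with protease inhibitors and 1 mM PMSF, and protein was measured by BCA. Lysates were run on 10% SDS-PAGE and blotted to PVDF. Blots were probed overnight at 4 °C for pTAK1, TAK1 and β-actin, then with HRP secondaries for 2 h at 24 °C. Detection was by chemiluminescence, with bands quantified relative to actin.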
Background: In western blotting, separated proteins are transferred to a membrane and probed.

Another assay deals with kinase anti-targets. Description: KinomeScan profiling, kinase anti-targets. It counts as binding. Particulars: Eurofins KinomeScan; KIT, ZAP70, JAK2, RET, KDR, PDGFR, FGFR, EGFR, BRAF, AKT, AURKA or B.
In a further assay the target is PKAC alpha (Homo sapiens, UniProt P17612). Description: KinomeScan PKAC alpha. As to conditions: in words. It counts as binding.
The next assay has as its system MPC-11 cells. Nature of the assay: Cell viability assay. It is filed as cell-based, murine. As to conditions: compound 200 nM. In short, it runs like this:
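MPC-11 cells were grown in DMEM with 10% FBS at 37 °C under 5% CO2 and kept below 10 passages. Cells were seeded at 4–5 × 10^3 per well, left 24 h, then exposed to test compound (screened at 1 and 0.2 μM) for 72 h. CellTiter-Blue was added for 3 h and fluorescence read at 560/590 nm. Runs were in triplicate, normalised to DMSO-treated cells.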

Molecules are shown by their SMILES. Bounds are passed on as bounds.

`C[C@@H]1CN(c2ccc3ncc(-c4ccc(CC#N)cc4)n3n2)C[C@H](C)O1` [Compound 14, 2-(4-(6-((2S,6R)-2,6-Dimethylmorpholino)imidazo[1,2-b]pyridazin-3-yl)phenyl)acetonitrile]: the TAK1 kinase inhibition entry at TAK1 is recorded as “moderate kinase inhibition”.

Turning to `C[C@@H]1CN(c2ccc3ncc(-c4ccc(C(F)(F)F)cc4)n3n2)C[C@H](C)O1` [Compound 7, (2S,6R)-2,6-Dimethyl-4-(3-(4-(trifluoromethyl)phenyl)imidazo[1,2-b]pyridazin-6-yl)morpholine], on TAK1, the TAK1 kinase inhibition result is “moderate kinase inhibition”.

`C[C@@H]1CN(c2ccc3ncc(-c4ccc(C(N)=O)cc4)n3n2)C[C@H](C)O1` [Compound 12, 4-(6-((2S,6R)-2,6-Dimethylmorpholino)imidazo[1,2-b]pyridazin-3-yl)benzamide]: the “inhibition of TAK1” value against TAK1 (compound 100 nM) is on record as “decrease in TAK1 kinase inhibition compared to the previous screening”.

For the compound `C[C@@H]1CN(c2ccc3ncc(-c4ccncc4)n3n2)C[C@H](C)O1` [Compound 17, (2S,6R)-2,6-Dimethyl-4-(3-(pyridin-4-yl)imidazo[1,2-b]pyridazin-6-yl)morpholine], on TAK1, the TAK1 kinase inhibition entry is listed as “moderate kinase inhibition”.

As to `Cc1n[nH]c2ccc(-c3cnc4ccc(N5C[C@@H](C)O[C@@H](C)C5)nn34)cc12` [Compound 3, (2S,6R)-2,6-Dimethyl-4-(3-(3-methyl-1H-indazol-5-yl)imidazo[1,2-b]pyridazin-6-yl)morpholine], the “levels of phosphorylated TAK1 (S412) compared to DMSO control” value (“levels … compared to DMSO control” below) in assay [1] is on record as “successful in reducing levels of phosphorylated TAK1 (S412)”.

Regarding `C[C@@H]1CN(c2ccc3ncc(-c4ccc5[nH]nc(C6CC6)c5c4)n3n2)C[C@H](C)O1` [Compound 26, (2S,6R)-4-(3-(3-Cyclopropyl-1H-indazol-5-yl)imidazo[1,2-b]pyridazin-6-yl)-2,6-dimethylmorpholine], in assay [1], the “levels … compared to DMSO control” value is “successful in reducing levels of phosphorylated TAK1 (S412)”. The “inhibition of kinase anti-targets” value in the assay with kinase anti-targets is “minimal inhibition”. The “affinity for PKAC alpha” value at PKAC alpha was “low affinity”.

Regarding `CNC(=O)c1ccc(-c2cnc3ccc(N4C[C@@H](C)O[C@@H](C)C4)nn23)cc1` [Compound 13, 4-(6-((2S,6R)-2,6-dimethylmorpholino)imidazo[1,2-b]pyridazin-3-yl)-N-methylbenzamide], the TAK1 kinase inhibition entry at TAK1 was “moderate kinase inhibition”.

`CCCn1/c(=N/C(=O)c2cccc(C(N)=O)c2)[nH]c2ccccc21` [Takinib, reference compound]: the “levels … compared to DMSO control” value in assay [1] is reported as “did not show a significant difference”.

For `C[C@@H]1CN(c2ccc3ncc(-c4ccc(C#N)cc4)n3n2)C[C@H](C)O1` [Compound 6, 4-(6-((2S,6R)-2,6-Dimethylmorpholino)imidazo[1,2-b]pyridazin-3-yl)benzonitrile], the TAK1 kinase inhibition result at TAK1 is on record as “moderate kinase inhibition”.

On to `C[C@@H]1CN(c2ccc3ncc(-c4cccc(S(C)(=O)=O)c4)n3n2)C[C@H](C)O1` [Compound 8, (2S,6R)-2,6-Dimethyl-4-(3-(3-(methylsulfonyl)phenyl)imidazo[1,2-b]pyridazin-6-yl)morpholine], for which, on TAK1, the TAK1 kinase inhibition result is given as “moderate kinase inhibition”.

For `C[C@@H]1CN(c2ccc3ncc(-c4ccc5cn[nH]c5c4)n3n2)C[C@H](C)O1` [Compound 21, (2S,6R)-4-(3-(1H-Indazol-6-yl)imidazo[1,2-b]pyridazin-6-yl)-2,6-dimethylmorpholine], the inhibition (in general, how much of the control response was suppressed) at 0.5 µM on TAK1 (read-out: TAK1 kinase inhibition, compound 500 nM) is below 50%.

For the compound `C[C@@H]1CN(c2ccc3ncc(-c4cccc(C#N)c4)n3n2)C[C@H](C)O1` [Compound 19, 3-(6-((2S,6R)-2,6-Dimethylmorpholino)imidazo[1,2-b]pyridazin-3-yl)benzonitrile], the TAK1 kinase inhibition entry at TAK1 is listed as “negligible kinase inhibition”.

`C[C@@H]1CN(c2ccc3ncc(-c4ccc(OC(F)(F)F)cc4)n3n2)C[C@H](C)O1` [Compound 11, (2S,6R)-2,6-Dimethyl-4-(3-(4-(trifluoromethoxy)phenyl)imidazo[1,2-b]pyridazin-6-yl)morpholine]: the TAK1 kinase inhibition entry on TAK1 is “negligible kinase inhibition”.

As to `C[C@@H]1CN(c2ccc3ncc(-c4cccnc4)n3n2)C[C@H](C)O1` [Compound 18, (2S,6R)-2,6-Dimethyl-4-(3-(pyridin-3-yl)imidazo[1,2-b]pyridazin-6-yl)morpholine], the TAK1 kinase inhibition entry at TAK1 is “negligible kinase inhibition”.

Take `C[C@@H]1CN(c2ccc3ncc(-c4ccc(F)cc4)n3n2)C[C@H](C)O1` [Compound 9, (2S,6R)-4-(3-(4-Fluorophenyl)imidazo[1,2-b]pyridazin-6-yl)-2,6-dimethylmorpholine]: the TAK1 kinase inhibition entry at TAK1 is on record as “moderate kinase inhibition”.

Take `C[C@@H]1CN(c2ccc3ncc(-c4ccccc4)n3n2)C[C@H](C)O1` [Compound 5, (2S,6R)-2,6-Dimethyl-4-(3-phenylimidazo[1,2-b]pyridazin-6-yl)morpholine]: on TAK1, the TAK1 kinase inhibition result is reported as “negligible kinase inhibition”.

For the compound `C[C@@H]1CN(c2ccc3ncc(-c4ccc(F)c(C#N)c4)n3n2)C[C@H](C)O1` [Compound 16, 5-(6-((2S,6R)-2,6-Dimethylmorpholino)imidazo[1,2-b]pyridazin-3-yl)-2-fluorobenzonitrile], the TAK1 kinase inhibition result on TAK1 is recorded as “moderate kinase inhibition”.

For the compound `Cc1n[nH]c2ccc(-c3cnc4ccc(N5CCO[C@@H](C)C5)nn34)cc12` [Compound 33, (S)-2-Methyl-4-(3-(3-methyl-1H-indazol-5-yl)imidazo[1,2-b]pyridazin-6-yl)morpholine], the “inhibition of MPC-11” value with MPC-11 cells is “inactive”.
